Screens deposited in PubChem BioAssay by The Scripps Research Institute Molecular Screening Center.
Sampled rows, rich in hits. Any-hit rate of the full collection: about 4.5%.
OX1R antag-1: blocks the human orexin 1 receptor. inhibition, % at 5 µM. actives 0.43% (n = 330,000). O43613. AID 434989. CHO/OX1R cells, Fluo-8 calcium fluorescence, orexin A;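 active means inhibition above its plate's threshold, mean inhibition of all tested compounds on the plate plus 3 SD, cut at about 37% in these data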
Target sequence (O43613 whole entry, looked up): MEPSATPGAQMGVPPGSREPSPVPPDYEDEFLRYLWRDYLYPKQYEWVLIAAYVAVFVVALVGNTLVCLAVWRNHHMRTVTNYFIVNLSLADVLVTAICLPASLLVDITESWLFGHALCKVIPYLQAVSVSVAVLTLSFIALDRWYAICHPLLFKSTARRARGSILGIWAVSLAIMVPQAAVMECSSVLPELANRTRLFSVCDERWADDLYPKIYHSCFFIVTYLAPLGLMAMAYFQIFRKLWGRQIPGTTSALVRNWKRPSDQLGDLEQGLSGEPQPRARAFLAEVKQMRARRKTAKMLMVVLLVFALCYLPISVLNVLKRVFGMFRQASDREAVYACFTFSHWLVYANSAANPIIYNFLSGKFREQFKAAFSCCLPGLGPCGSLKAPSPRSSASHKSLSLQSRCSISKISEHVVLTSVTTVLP
CHO parental Ca: counter-screen: ATP calcium response change in parental CHO cells; parental CHO-K1, ATP-induced calcium, Fluo-8 fluorescence; inhibition, % at 5.6 µM; actives 0.63% (n = 330,000);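 active means inhibition above that plate's mean sample inhibition plus 3 SD, cut at about 26% in these data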
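Material: Parental CHO cells | Reagent: ATP | Compound dosing: Single nominal dose of 5.6 µM per compound | Detection: Intracellular calcium via Fluo-8 no-wash fluorescent dye | Read-out: % inhibition of ATP-induced calcium mobilization | Benchmarks: Low control ATP plus DMSO, high control DMSO only | Replicates: Singlicate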
GPR7 antag: human neuropeptides B/W receptor 1 antagonism | P48145 | GPR7-expressing cells, fluorescence antagonist assay | inhibition, % at 4.4 µM | actives 1.1% (n = 290,000); in the data active means inhibition above about 16%, passing the limit was not always enough;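 further: cells stimulated with the agonist NPW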
TAAR1 antagonist: antagonists of human TAAR1; CHO RD-HGA16 TAAR1, Fluo-8 calcium fluorescence, antagonist; AID 624466; Q96RJ0; inhibition, % at 3 µM; actives 1.5% (n = 360,000);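 active means inhibition above a per-plate cutoff, the mean inhibition of test compounds on that plate plus 3 SD, cut at about 49% in these data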
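Assay system: CHO-derived RD-HGA16 cells stably expressing human TAAR1 plus Gα16. Timing: 140 s kinetic read after compound, 140 s after agonist. Technique: kinetic Fluo-8 calcium fluorescence measurement. Measure: % inhibition of agonist calcium response.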
OX1R antag-2: OX1R (human) antagonism | O43613 | OX1R-expressing cells, FRET antagonist read-out | inhibition, % at 6.6 µM | actives 1.8% (n = 330,000); in the data active means inhibition mostly above about 38%, no sharp cut-off; inactive means mostly below about 40%
TAAR1 agonist: human TAAR1 agonism. AID 624467. actives 0.99% (n = 360,000). CHO RD-HGA16 TAAR1, Fluo-8 calcium fluorescence; vehicle wells 0%, saturating PEA agonist 100%. Q96RJ0. activation, % at 3 µM;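 active means activation above the mean activation of all test compounds in the run plus 3 SD, cut at about 38% in these data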
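System: CHO-derived RD-HGA16 cells with stable Gα16 and human TAAR1. Times: 17-24 h plating, Fluo-8 75 min 37 °C, 30 min RT. Measured by: calcium-sensitive Fluo-8 signal, excitation 470-495, emission 515-575 nm. Read-out basis: % activation relative to PEA EC100 response. Control set: DMSO and PEA EC100. Repeats: no replicates (n 1).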
OX1R Ca confirm: confirmation of human orexin 1 receptor antagonists; shares compounds with OX1R antag-1; inhibition, % at 5 µM; actives 38% (n = 1,100); CHO/OX1R cells, orexin A calcium Fluo-8 fluorescence; in the data active means inhibition above about 29%
CHO Ca triplic: counter-screen for OX1R antagonists: effect in parental CHO cells | shares compounds with OX1R antag-1 | parental CHO-K1, ATP-induced calcium, Fluo-8 fluorescence | inhibition, % at 5.6 µM | actives 9.3% (n = 1,100);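 active means inhibition above a per-plate limit, the mean inhibition of that plate's test compounds plus 3 SD, cut at about 25% in these data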
Numbers stand for hits; i = inactive; nt = no result shown.

SMILES	OX1R antag-1	CHO parental Ca	GPR7 antag	TAAR1 antagonist	OX1R antag-2	TAAR1 agonist	OX1R Ca confirm	CHO Ca triplic
O=C(Nc1cc(S(=O)(=O)N2CCOCC2)ccc1O)c1ccc(NS(=O)(=O)c2ccc(Cl)s2)cc1	i	i	i	i	i	i	nt	nt
N=c1c(C(=O)NCC2CCCO2)cc2c(=O)n3ccccc3nc2n1Cc1ccc(Cl)cc1 (stereo unspecified)	i	i	i	i	i	i	nt	nt
Nc1nc2c(ncn2[C@@H]2O[C@H](C(=O)N[C@H](Cc3ccccc3)C(=O)NCc3ccc4c(c3)OCO4)[C@@H](O)[C@H]2O)c(=O)[nH]1	nt	nt	nt	i	nt	i	nt	nt
Cc1ccc(C(=O)OCn2ncc(Cl)c(Cl)c2=O)cc1	i	i	i	i	i	i	73	i
N=C1/C(=C\c2coc3ccc(O)cc3c2=O)C(=O)N=C2SC=CN12	i	i	i	i	i	48	i	30
Cc1[nH]n(-c2ccc(Br)cc2)c(=O)c1/C=N/NC(=O)c1ccccc1	nt	nt	i	i	nt	i	nt	nt
COc1ccc(N(CC(=O)NCc2ccccc2Cl)S(=O)(=O)c2c(C)noc2C)cc1	i	i	i	i	i	i	nt	nt
COc1ccc(CNC(=O)Cc2nn(C)c(=O)c3ccccc23)cc1	i	i	i	i	i	i	i	33
O=S(=O)(NC1CCSc2ccccc21)c1ccc(Cl)nc1 (stereo unspecified)	52	i	i	i	i	i	i	i
CC(C)(C)NC(=S)N1CCC(C(=O)c2ccc(Cl)cc2)CC1	i	i	i	i	i	i	nt	nt
COc1cn(-c2ccccc2)nc1C(=O)Nc1ccc(C)cc1Cl	i	i	i	i	i	i	i	i
Cc1ccc(C(=O)N2CC(C)OC(C)C2)cc1[N+](=O)[O-] (stereo unspecified)	i	i	i	i	i	i	nt	nt
O=C(CN1CCCCC1)Nc1cc(S(=O)(=O)N2CCOCC2)ccc1N1CCCC1	i	i	nt	i	i	i	nt	nt
CC(OC(=O)c1ccc(-n2cnnn2)cc1)C(=O)Nc1ccc(F)c(F)c1F (stereo unspecified)	i	i	nt	i	i	i	nt	nt
O=c1cc(CN2CC(O)Cc3ccc4ccccc4c32)nc2sccn12 (stereo unspecified)	71	i	i	i	i	i	57	i
COc1ccc(Cc2ccccc2C(=O)O)cc1	nt	nt	nt	i	nt	i	nt	nt
Cc1onc(-c2c(F)cccc2Cl)c1C(=O)N1CCCC1	nt	nt	nt	i	nt	i	nt	nt
CCOC(=O)N1CCN(C(=O)c2ccc3c(=O)n(Cc4ccccc4OC)c(=S)[nH]c3c2)CC1	i	i	i	i	i	i	nt	nt
O=C1CCN(Cc2ccc(O)cc2)CCN1CCO	i	i	i	i	i	i	nt	nt
Cc1cccc(NC(=O)CNC(=O)CN2CCN(C)CC2)c1C	i	i	nt	i	i	i	nt	nt
CCN1/C(=C/C=C/C=C/C=C/c2sc3ccccc3[n+]2CC)Sc2ccccc21	i	i	i	i	i	i	nt	nt
O=C(COC(=O)c1cccc(O)c1)NC(=O)Cc1ccccc1	i	i	i	i	i	i	nt	nt
O=C(CC(O)(CC(=O)OCc1ccccc1)C(=O)OCc1ccccc1)OCc1ccccc1	nt	nt	nt	i	nt	i	nt	nt
O=C(c1cccc(S(=O)(=O)N2CCN(c3ccc(F)cc3)CC2)c1)N1CCN(c2ccccc2O)CC1	nt	nt	nt	i	nt	i	nt	nt
NC(=O)c1ccc(N2CCN(c3ccccc3F)CC2)c([N+](=O)[O-])c1	i	i	i	i	i	i	i	i
SMILES	OX1R antag-1	CHO parental Ca	GPR7 antag	TAAR1 antagonist	OX1R antag-2	TAAR1 agonist	OX1R Ca confirm	CHO Ca triplic
COc1ccc(C2=NCC(CSc3nnc(-c4ccc5c(c4)OCO5)o3)S2)cc1 (stereo unspecified)	47.0	i	i	50.3	i	i	i	i
O=c1c(/C=C(\O)c2ccccc2)nc2ccccc2n1-c1ccccc1	60.8	i	i	i	i	i	i	i
CC(C)NC(=O)C1CCN(C2CCN(CC3CC=CCC3)CC2)CC1 (stereo unspecified)	75.8	i	i	i	i	i	i	i
O=C(NCC1COc2ccccc2O1)c1cccc(S(=O)(=O)N2CCOCC2)c1 (stereo unspecified)	i	i	nt	i	i	i	nt	nt
CCN(CC(=O)Nc1cc(S(=O)(=O)N2CCOCC2)ccc1Cl)Cc1ccccc1	55	i	nt	i	i	i	i	i
C#CCNC(=O)C[C@H]1C[C@@]2(C(=O)OC)C(=C[C@H](C(C)C)O[C@@H]2C2CC2)N(Cc2ccccc2)C1=O	nt	nt	nt	i	nt	i	nt	nt
CCN(CC)C(=O)c1nc[nH]c1C(=O)N1CCC(C)CC1	i	i	nt	i	i	i	nt	nt
O=C(CNC1CCCCCC1)Nc1ccc(N2CCCC2)cc1	i	i	i	nt	i	nt	nt	nt
CC(C)(C)S(=O)(=O)N1Cc2cc(CO)cc(CCO)c2[C@@H]1CCO	nt	nt	nt	i	nt	i	nt	nt
COc1ccc(NS(=O)(=O)c2ccc(SC)cc2)cc1	57	i	i	i	i	i	i	i
CC(C)N(Cc1nc(-c2ccc(Cl)cc2)no1)C(=O)C(c1ccccc1)c1ccccc1	i	i	i	i	i	i	nt	nt
COc1ccc(C2SCCN2C(=S)Nc2ccc(F)cc2)cc1 (stereo unspecified)	i	i	i	i	i	i	nt	nt
CCn1c(SCC(=O)N2CCCC2)nc2ccccc2c1=O	33.7	i	i	i	i	i	i	i
CC(NC(=O)c1c(N)[nH]c(C(=O)c2ccc(Cl)cc2)c1-c1ccc(Br)cc1)c1cccc2ccccc12 (stereo unspecified)	nt	nt	nt	i	nt	i	nt	nt
CC(C)(C)S(=O)N1Cc2cc(C(=O)O)nc(-c3cccc(-c4cc5ccccc5o4)c3)c2[C@H]1CCO (stereo partly specified)	nt	nt	nt	i	nt	i	nt	nt
O=C(CC1C=CCC1)Nc1ccccc1 (stereo unspecified)	nt	nt	nt	i	nt	i	nt	nt
CCN1C(=O)C(c2ccc(O)cc2)(c2ccc(O)cc2)c2ccccc21	i	i	i	i	i	i	nt	nt
COc1ccccc1NC(=O)Cc1csc(NC(=S)Nc2ccccc2)n1	i	i	i	i	i	i	nt	nt
O=S1(=O)N[C@@H](Cc2ccccc2)COc2cccc(N3CCCCC3)c21	nt	nt	nt	i	nt	i	nt	nt
COc1ccc(OCC2CN(Cc3ccccc3)S(=O)(=O)CCO2)cc1 (stereo unspecified)	nt	nt	nt	i	nt	i	nt	nt
CC(=O)Oc1cccc(NC(=O)c2cccc(C(=O)Nc3cccc(OC(C)=O)c3)c2)c1	52	i	i	69	i	i	i	i
Cc1ccsc1C(=O)N1CCCC(N(C)Cc2ccccc2)C1 (stereo unspecified)	i	i	i	i	i	i	i	i
COc1cccc(C(=O)/C=C/Nc2ccc(S(=O)(=O)Nc3cccc(C(C)=O)c3)cc2)c1	i	i	i	56	i	i	i	i
C[C@H](NC(=O)[C@@H]1CSC2c3ccccc3C(=O)N21)C(=O)NC1CCCCC1 (stereo partly specified)	i	i	i	i	i	i	nt	nt
